Assay results: ChEMBL document CHEMBL1148395, “Synthesis, biological properties, and molecular modeling investigations of novel 3,4-diarylpyrazolines as potent and selective CB(1) cannabinoid receptor antagonists” (J Med Chem, 2004)

How the values were obtained:
[1] = biological target: T1, Cannabinoid receptor 1 (Homo sapiens, UniProt P21554); test: biochemical; format: cell-based, CHO
[2] = biological target: T1, Cannabinoid receptor 1; test: Antagonistic activity towards cannabinoid receptor 1 expressed as [3H]Arachidonic acid release in CHO cells; format: functional, cell-based; details: read-out: pA2 (converted)
[3] = biological target: Cannabinoid receptor 1 (Rattus norvegicus) (UniProt P20272); test: In vivo effective dose to antagonise cannabinoid receptor 1 agonist (CP-55940) induced hypotension in rat upon peroral administration; format: functional, organism-based
Chain of Cannabinoid receptor 1 (Rattus norvegicus) (P20272 whole entry): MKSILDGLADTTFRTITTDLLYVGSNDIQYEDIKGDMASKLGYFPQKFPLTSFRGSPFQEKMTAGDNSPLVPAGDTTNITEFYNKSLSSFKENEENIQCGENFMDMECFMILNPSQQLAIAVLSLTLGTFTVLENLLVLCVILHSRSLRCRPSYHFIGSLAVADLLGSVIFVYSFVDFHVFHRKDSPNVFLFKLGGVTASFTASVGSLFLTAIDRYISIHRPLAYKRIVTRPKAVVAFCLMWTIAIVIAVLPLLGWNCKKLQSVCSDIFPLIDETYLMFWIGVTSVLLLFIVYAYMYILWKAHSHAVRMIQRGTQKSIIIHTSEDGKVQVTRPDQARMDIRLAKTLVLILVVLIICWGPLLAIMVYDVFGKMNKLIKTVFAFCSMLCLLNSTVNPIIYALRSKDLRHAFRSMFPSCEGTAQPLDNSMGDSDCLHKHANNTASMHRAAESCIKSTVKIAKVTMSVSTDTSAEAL

[4] = biological target: Cannabinoid receptor 1 (Mus musculus) (UniProt P47746); test: In vivo least effective dose required to antagonise cannabinoid receptor 1 agonist (WIN-55212) induced hypothermia in mouse upon peroral administration
Chain of Cannabinoid receptor 1 (Mus musculus) (P47746 whole entry, looked up): as the sequence (P20272 whole entry) above, with E95D counted along it

[5] = biological target: Cannabinoid receptor 2 (Homo sapiens, UniProt P34972); test: Affinity to displace CP-55940 binding from Cannabinoid receptor 2 of human expressed in CHO cells; format: cell-based
Chain of Cannabinoid receptor 2 (P34972 whole entry): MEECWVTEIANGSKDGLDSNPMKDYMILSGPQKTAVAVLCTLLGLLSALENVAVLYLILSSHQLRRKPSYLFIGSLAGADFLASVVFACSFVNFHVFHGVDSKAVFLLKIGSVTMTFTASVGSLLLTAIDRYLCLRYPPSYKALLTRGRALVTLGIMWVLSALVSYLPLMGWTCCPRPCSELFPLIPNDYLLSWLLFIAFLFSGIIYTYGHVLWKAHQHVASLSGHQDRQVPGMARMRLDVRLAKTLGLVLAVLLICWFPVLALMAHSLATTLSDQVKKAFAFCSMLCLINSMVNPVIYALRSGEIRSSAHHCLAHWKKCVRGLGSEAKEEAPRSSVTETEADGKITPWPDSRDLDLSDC
How it was run: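 Bound and free ligand separated by glass-fibre filtration, filter radioactivity counted by liquid scintillation. IC50 values from at least two independent measurements combined and converted to Ki by Cheng-Prusoff.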

[6] = Mean percentage of compound transport through P-glycoprotein; expressed as p-glycoprotein affinity; format: ADME
How it was run: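 Human MDR1 P-glycoprotein transport across a monolayer of PK1 LLC MDR cells; compound added at 1 µg/mL to one side. Bottom-to-top and top-to-bottom transport measured; Pgp factor taken as the ratio of bottom-to-top to top-to-bottom transport, given as mean percentage of compound transported.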

[7] = Mean percentage of compound transport through membrane; expressed as membrane transport; format: ADME
How it was run: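 Transport across a PK1 LLC MDR (human MDR1) cell monolayer with compound at 1 µg/mL added to one side. Membrane passage taken as the mean percentage of compound moved bottom-to-top and top-to-bottom at 3 h after addition.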

[8] = Partition coefficient (logP); format: physicochemical; details: octanol/water
How it was run: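 n-Octanol/water partition measured by RP-HPLC following an OECD method. Mobile phase buffered at pH > 11 on an aluminum-based octadecyl stationary phase.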

T1 sequence (P21554 whole entry): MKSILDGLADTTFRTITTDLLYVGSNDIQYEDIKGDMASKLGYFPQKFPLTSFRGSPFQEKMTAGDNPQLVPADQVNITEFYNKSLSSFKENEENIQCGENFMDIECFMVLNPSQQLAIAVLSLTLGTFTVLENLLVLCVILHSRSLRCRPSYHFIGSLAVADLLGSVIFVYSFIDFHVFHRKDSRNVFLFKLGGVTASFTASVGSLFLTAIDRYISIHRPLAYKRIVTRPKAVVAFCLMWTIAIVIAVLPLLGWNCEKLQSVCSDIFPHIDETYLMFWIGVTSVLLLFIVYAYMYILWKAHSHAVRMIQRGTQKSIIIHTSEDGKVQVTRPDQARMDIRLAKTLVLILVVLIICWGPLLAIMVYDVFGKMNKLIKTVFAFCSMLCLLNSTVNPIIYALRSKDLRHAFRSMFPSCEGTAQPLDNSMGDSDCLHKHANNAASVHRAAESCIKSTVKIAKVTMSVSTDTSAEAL

Row | Compound | Ki [1] | Kb [2] | Ki [5] | further results
1 | C/N=C(\NS(=O)(=O)c1ccccc1)N1CC(c2ccccc2)C(c2ccc(Cl)cc2)=N1 (centres undefined) | 170 nM | 31.6 nM | – | –
2 | CN/C(=N\S(=O)(=O)c1ccc(Cl)cc1)N1C[C@H](c2ccccc2)C(c2ccc(Cl)cc2)=N1 | – | – | – | ED50 [3]: 5.5 mg/kg
3 | CN/C(=N\S(=O)(=O)c1ccc(Cl)cc1)N1CC(c2ccccc2)C(c2ccc(Cl)cc2)=N1 (centres undefined) | – | – | – | ED50 [3]: 15 mg/kg
4 | N=C(NS(=O)(=O)c1ccc(Cl)cc1)N1CC(c2ccccc2)C(c2ccc(Cl)cc2)=N1 (centres undefined) | – | – | – | ED50 [3]: > 30 mg/kg; LED [4]: > 30 mg/kg
5 | Cc1cc(C)c(S(=O)(=O)NC(=N)N2CC(c3ccccc3)C(c3ccc(Cl)cc3)=N2)c(C)c1 (centres undefined) | 24.2 nM | 0.398 nM | > 1000 nM | –
6 | CS/C(=N\S(=O)(=O)c1ccc(C(F)(F)F)cc1)N1CC(c2ccccc2)C(c2ccc(Cl)cc2)=N1 (centres undefined) | 16.6 nM | 0.2 nM | > 1000 nM | –
7 | C/N=C(\NS(=O)(=O)c1ccc(Cl)cc1)N1CC(c2ccccc2)C(c2ccc(F)cc2)=N1 (centres undefined) | 214 nM | 25.1 nM | – | –
8 | C/N=C(\NC(=O)c1ccc(Cl)cc1)N1CC(c2ccccc2)C(c2ccc(Cl)cc2)=N1 (centres undefined) | 70.6 nM | 2 nM | – | –
9 | C/N=C(\NS(=O)(=O)c1cccc(C(F)(F)F)c1)N1CC(c2ccccc2)C(c2ccc(Cl)cc2)=N1 (centres undefined) | 36.5 nM | 0.794 nM | > 1000 nM | –
10 | Cc1ccc(S(=O)(=O)NC(=N)N2CC(c3ccccc3)C(c3ccc(Cl)cc3)=N2)cc1 (centres undefined) | 197 nM | 3.98 nM | > 1000 nM | ED50 [3]: > 30 mg/kg; LED [4]: > 30 mg/kg
11 | C/N=C(\NS(=O)(=O)c1c(C)cc(C)cc1C)N1CC(c2ccccc2)C(c2ccc(Cl)cc2)=N1 (centres undefined) | 54.2 nM | 0.398 nM | – | –
12 | C/N=C(\NS(=O)(=O)c1ccc(C(F)(F)F)cc1)N1CC(c2ccccc2)C(c2ccc(Cl)cc2)=N1 (centres undefined) | – | – | – | ED50 [3]: 8.9 mg/kg; LED [4]: 3 mg/kg
13 | CN=C(NS(=O)(=O)c1ccc(Cl)cc1)N1C[C@H](c2ccccc2)C(c2ccc(Cl)cc2)=N1 [IBIPINABANT] | – | – | – | Activity [6]: 1.4; Activity [7]: 14.8; logP [8]: 4.8
14 | C/N=C(\NS(=O)(=O)c1ccc(C(F)(F)F)cc1)N1C[C@H](c2ccccc2)C(c2ccc(Cl)cc2)=N1 | – | – | – | ED50 [3]: 2 mg/kg; LED [4]: 1 mg/kg
15 | CN=C(NS(=O)(=O)c1ccc(C(F)(F)F)cc1)N1C[C@@H](c2ccccc2)C(c2ccc(Cl)cc2)=N1 | 293 nM | 31.6 nM | > 1000 nM | –
16 | C/N=C(\NS(=O)(=O)c1ccc(C)cc1)N1CC(c2ccccc2)C(c2ccc(Cl)cc2)=N1 (centres undefined) | – | 2.51 nM | – | –
17 | CNC(=NS(=O)(=O)c1ccc(C(F)(F)F)cc1)N1CC(c2ccccc2)C(c2ccc(Cl)cc2)=N1 (centres undefined) | 221 nM | 0.501 nM | > 1000 nM | –

Row | Compound | Ki [1] | Kb [2] | Ki [5] | further results
18 | CN=C(NS(=O)(=O)c1ccc(Cl)cc1)N1CC(c2ccc(F)cc2)C(c2ccc(Cl)cc2)=N1 (centres undefined) | 584 nM | – | – | –
19 | CN=C(NS(=O)(=O)c1ccc(OC)cc1)N1CC(c2ccccc2)C(c2ccc(Cl)cc2)=N1 (centres undefined) | 22.9 nM | 10 nM | – | –
20 | NC(=NS(=O)(=O)c1ccc(Cl)cc1)N1CC(c2ccccc2)C(c2ccc(Cl)cc2)=N1 (centres undefined) | 16.1 nM | 0.316 nM | > 1000 nM | Activity [6]: 1.7; Activity [7]: 7; logP [8]: 4.3
21 | CN(C)/C(=N\S(=O)(=O)c1ccc(Cl)cc1)N1CC(c2ccccc2)C(c2ccc(Cl)cc2)=N1 (centres undefined) | 280 nM | 3.16 nM | > 1000 nM | Activity [6]: 1.4; Activity [7]: 15.2; logP [8]: 4.8; ED50 [3]: > 30 mg/kg
22 | C/N=C(\NS(=O)(=O)c1ccccc1Cl)N1CC(c2ccccc2)C(c2ccc(Cl)cc2)=N1 (centres undefined) | 75.4 nM | 5.01 nM | > 1000 nM | –
23 | CNC(=NS(=O)(=O)c1cccc(Cl)c1)N1CC(c2ccccc2)C(c2ccc(Cl)cc2)=N1 (centres undefined) | 13.9 nM | 2.51 nM | > 1000 nM | –
24 | O=C(NS(=O)(=O)c1ccc(Cl)cc1)N1CC(c2ccccc2)C(c2ccc(Cl)cc2)=N1 (centres undefined) | > 1000 nM | – | – | –
25 | C/N=C(\NS(=O)(=O)c1ccc(C(F)(F)F)cc1)N1C[C@@H](c2ccccc2)C(c2ccc(Cl)cc2)=N1 | – | – | – | ED50 [3]: > 30 mg/kg; LED [4]: > 30 mg/kg
26 | C/N=C(\NS(=O)(=O)c1ccc(Cl)cc1)N1C[C@@H](c2ccccc2)C(c2ccc(Cl)cc2)=N1 | – | – | – | ED50 [3]: > 30 mg/kg
27 | C/N=C(\NS(=O)(=O)c1ccc(F)cc1)N1CC(c2ccccc2)C(c2ccc(Cl)cc2)=N1 (centres undefined) | 338 nM | 3.16 nM | > 1000 nM | –
28 | CN=C(NS(=O)(=O)c1ccc(Cl)cc1)N1CC(c2ccc(Cl)cc2)C(c2ccc(Cl)cc2)=N1 (centres undefined) | 255 nM | – | – | –
29 | C/N=C(\NS(=O)(=O)c1ccc2ccccc2c1)N1CC(c2ccccc2)C(c2ccc(Cl)cc2)=N1 (centres undefined) | 21.8 nM | 3.16 nM | – | –
30 | CN/C(=N/S(=O)(=O)c1ccc(C(F)(F)F)cc1)N1C[C@H](c2ccccc2)C(c2ccc(Cl)cc2)=N1 | 35.9 nM | 1 nM | 3510 nM | –
31 | CN(C)/C(=N\S(=O)(=O)c1ccc(F)cc1)N1CC(c2ccccc2)C(c2ccc(Cl)cc2)=N1 (centres undefined) | > 1000 nM | > 31.6 nM | > 1000 nM | –
32 | N=C(NS(=O)(=O)c1ccc(F)cc1)N1CC(c2ccccc2)C(c2ccc(Cl)cc2)=N1 (centres undefined) | 52.6 nM | 1 nM | > 1000 nM | –
33 | COc1ccc(S(=O)(=O)NC(=N)N2CC(c3ccccc3)C(c3ccc(Cl)cc3)=N2)cc1 (centres undefined) | 196 nM | 5.01 nM | > 1000 nM | –
